Screens deposited in PubChem by Broad Institute.
CDK5 p35 inh: inhibitors of human CDK5/p35 kinase, primary screen, biochemical, single concentration; Cyclin-dependent kinase 5 (Homo sapiens) + Cyclin-dependent kinase 5 activator 1 (Homo …; Recombinant CDK5/p35, ADP-Glo luminescence, 60 min; inhibition, % at 10 µM; actives 0.01% (n = 330,000);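 active means highest replicate inhibition of at least 50% and at least 75% of replicates reaching 50%; inconclusive means only one of the two criteria met; inactive means both criteria failed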;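 further: plate controls were DMSO neutral control for no effect and GW8510 at 10 µM for full effect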
dFosB act-1: activators of delta FosB homodimer, primary screen, biochemical, fluorescence polarization, TAMRA-CDK5 oligo, single point; activation, % at 25 µM; Protein FosB (Mus musculus), P13346; actives 0.99% (n = 340,000); purified delta FosB; percent of positive-control signal above neutral wells;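 active means mean activation above about 17%, with every replicate also reaching it, limit read from the data, passing the limit was not always enough; inconclusive means only one of the two conditions met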
Target sequence (P13346 whole entry, looked up): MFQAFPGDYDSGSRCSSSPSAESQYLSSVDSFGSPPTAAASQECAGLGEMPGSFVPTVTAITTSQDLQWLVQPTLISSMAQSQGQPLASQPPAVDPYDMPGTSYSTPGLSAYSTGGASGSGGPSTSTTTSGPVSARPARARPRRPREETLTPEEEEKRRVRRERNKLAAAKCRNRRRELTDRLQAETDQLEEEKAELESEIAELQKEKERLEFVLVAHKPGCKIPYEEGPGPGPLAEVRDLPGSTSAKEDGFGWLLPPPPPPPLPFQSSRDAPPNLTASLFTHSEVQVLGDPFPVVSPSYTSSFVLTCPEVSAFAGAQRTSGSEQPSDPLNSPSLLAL
SR-BI DiI inh: inhibitors of SR-BI mediated HDL lipid uptake, primary screen, ldlA[mSR-BI] cells, fluorescence, single point; ldlA[mSR-BI] CHO cells, DiI-HDL uptake fluorescence, 3 h; actives 0.96% (n = 320,000); inhibition, % at 12.5 µM;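 active means mean replicate inhibition of at least 70% and a set share of replicates each scoring 70 or more; inconclusive means meets just one of the two criteria; inactive means fails both criteria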;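 further: 0% = median of neutral control wells and 100% = median of positive control wells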
SR-BI DiI-HDL act: activators of SR-BI mediated DiI-HDL uptake, primary screen, ldlA[mSR-BI] CHO cells, DiI fluorescence; 3 h; 100 = double the neutral-control signal; activation, % at 12.5 µM; actives 0.096% (n = 320,000);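 active means mean replicate activation of at least 60% and every replicate at or above 60%; inconclusive means mean or all-replicate condition met, but not both; inactive means mean below 60% and not all replicates reaching 60%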;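 further: 0% = median plate neutral-control signal and 100% = twice that signal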
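System: LDL receptor-deficient CHO ldlA cells overexpressing murine SR-BI | Timing: 3 h uptake period with compound, 37 °C | Medium: HEPES-buffered (25 mM, pH 7.4) F12 plus 0.5% BSA | Dosing: Single-point compound dose | Signal: Bottom-read fluorescence, 550/595 nm | Read-out: Retained DiI signal reflecting DiI-HDL uptake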
dFosB act-2: activators of mouse delta FosB DNA binding, confirmation, biochemical, fluorescence polarization, TAMRA-CDK5 oligo, cherry-picked samples | activation, % at 24.9 µM | AID 588690, 2011 | 2,400 tested, under 10 active | shares compounds with dFosB act-1 | purified delta FosB; normalised: neutral wells 0, positive control 100;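 active means highest replicate activation at or above 34% and every replicate reaching that threshold; inconclusive means meets only one of the two criteria; inactive means meets neither criterion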;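 further: higher polarization means more probe DNA bound by delta FosB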
* hit, by the source's call; ? = inconclusive; · = not tested or not shown. Compounds with a hit are over-represented: about 2% of the library has one in this group of screens.

SMILES	CDK5 p35 inh	dFosB act-1	SR-BI DiI inh	SR-BI DiI-HDL act	dFosB act-2
N#Cc1c(-c2ccc(F)cc2)c(-c2ccc(F)cc2)nn(CCO)c1=O	-0.4	1.0	5.1	-5.1	·
CCc1cc2ccc(C)c(C)c2nc1SCC(=O)NNC(=O)c1ccco1	0.3	27.6*	·	·	1.2
CCCOC(=O)c1c(NC(=O)/C=C/c2cnn(C)c2C)sc(C(=O)OC)c1C	0.5	-12.7	55.1	-55.1	·
CN1/C(=C/C=C(C#N)C#N)C=Cc2ccccc21	-1.6	29.0*	·	·	3.1
Cc1ccc2nc3c(c(Nc4ccc(O)cc4)c2c1)CCC3	0.0	13.6	-10.5	10.5	·
Cc1ccc(S(=O)(=O)N2CCN(S(=O)(=O)c3c(C)n[nH]c3C)CC2)cc1C	0.1	32.4*	3.3	-3.3	-0.5
N#Cc1ccc(C23CC4(C2)[C@H](CN(Cc2ccc(-c5ccccc5)cc2)[C@@H]4c2ccccc2)C3c2ccc(Cl)nc2)cc1 (stereo partly drawn)	1.5	16.8*	-19.1	19.1	4.1
COc1ccc(Cl)cc1S(=O)(=O)Nc1ccc2c(c1)n(C)c(=O)n2C	-0.5	-1.4	-10.2	10.2	·
CSc1nc(N)c(C#N)c(-c2ccc(Cl)cc2)c1C#N	1.0	3.2	11.6	-11.6	·
c1ccc2c(-c3nnc(SCc4cn5ccccc5n4)o3)c[nH]c2c1	1.1	0.0	-8.2	8.2	·
O=c1c2ccccc2nc(N/N=C/c2ccc(O)cc2)n1O	0.0	3.8	7.1	-7.1	·
COc1ccc(-c2nc(CN3CCC(C(=O)NCC4CCCO4)CC3)c(C)o2)cc1OC (stereo not drawn)	-0.9	-7.2	-4.0	4.0	·
Cn1cnnc1Sc1cc(N2CCN(S(=O)(=O)c3ccc4ccccc4c3)CC2)ccc1[N+](=O)[O-]	·	18.9*	31.0	-31.0	-0.6
COc1cc(CNCc2cc(OC)ccc2OC)cc(OC)c1	-1.4	-2.6	-10.6	10.6	·
CCC1CCC(C(=O)NC(C(=O)Nc2ccc3c(c2)OCCO3)C(C)C)CC1 (stereo not drawn)	0.4	24.4*	-8.1	8.1	8.8
COc1ccc(/C=N/n2c(=O)[nH]c3c([nH]c4ccc(Cl)cc43)c2=O)cc1CN1CCCCC1	-4.8	-2.0	-16.4	16.4	·
CCOc1ccc(C(=O)COC(=O)Cc2n[nH]c(=O)c3ccccc23)cc1	-3.4	-2.5	-16.9	16.9	·
COc1ccccc1/C=C/CN1CCC(Oc2cc(C(=O)NC3CC3)ccc2OC)CC1	-0.2	-12.5	29.3	-29.3	·
CN(CC(=O)Nc1ccc(Cl)c(C(F)(F)F)c1)C(=O)c1cc(=O)c2ccccc2o1	-1.6	33.4*	5.0	-5.0	0.2
CNC(=O)/C(C#N)=C/c1ccc(-c2ccc(Cl)cc2)o1	-2.9	50.1*	68.1	-68.1	4.8
CCOc1ccccc1N(C(=O)c1snc(C(N)=O)c1N)C(C(=O)NCc1ccccc1)c1ccc(O)cc1 (stereo not drawn)	-1.2	-4.8	·	·	·
CN=C(Nc1ccccc1)SC1CC(=O)N(c2cccc(OC)c2)C1=O (stereo not drawn)	-0.2	-13.5	55.5	-55.5	·
CSc1ccc(S(=O)(=O)NCC(=O)OCCOc2ccccc2)cc1[N+](=O)[O-]	0.1	27.5*	-9.8	9.8	-0.5
Cc1ccc(-c2nnc(NCc3nc4ccccc4[nH]3)c3ccccc23)cc1S(=O)(=O)N1CCOCC1	·	56.2*	29.9	-29.9	0.4
CCN1CCN(c2nc3c(C)cccn3c(=O)c2/C=C(\C#N)S(=O)(=O)c2ccc(Cl)cc2)CC1	1.8	48.3*	22.4	-22.4	-2.2
SMILES	CDK5 p35 inh	dFosB act-1	SR-BI DiI inh	SR-BI DiI-HDL act	dFosB act-2
CN(C)CCCN(C(=O)c1ccc(S(=O)(=O)N(C)C2CCCCC2)cc1)c1nc2ccc(Br)cc2s1	3.0	22.5*	-0.9	0.9	-0.2
Cc1csc(NC(=O)CSc2ncc(-c3ccccc3)[nH]2)n1	-3.0	-5.6	-10.1	10.1	·
Cc1cc(NC(=O)Cn2c(=O)n(Cc3ccccc3)c(=O)c3ccccc32)no1	-2.7	52.1*	16.0	-16.0	-7.9
CC(C)(C)OC(=O)N[C@@H](Cc1ccccc1)c1nnc(SCC(=O)c2ccc(Cl)cc2)o1	-1.6	43.8*	37.8	-37.8	6.8
NC(=O)c1nc(-c2cccs2)nc2c1[nH]c(=O)n2-c1ccc(F)cc1	-1.7	122.7*	·	·	1.5
COc1ccc(Nc2cc(C)c3c(O)cccc3n2)cc1	3.4	?	11.1	-11.1	·
CN(CC(=O)Nc1ccc(Cl)c(C(F)(F)F)c1)C(=O)/C=C/c1cccs1	-0.6	28.5*	-8.2	8.2	0.0
Cc1cc(NC(=O)c2ccc(Br)c([N+](=O)[O-])c2)no1	-0.8	45.6*	0.6	-0.6	1.3
CC(=O)c1ccc(NC(=O)Cn2cnc(S(=O)(=O)N3CCC(C)CC3)c2)cc1	-0.5	35.2*	-13.6	13.6	-2.1
Cc1csc2ncnc(NNC(=O)c3ccc(Cl)cc3)c12	1.2	28.1*	-0.6	0.6	1.6
COc1ccc(Nc2cc(C)nc3ccc(OC)cc23)cc1	1.5	33.9*	12.3	-12.3	3.2
CCOc1ccc2c(C)nc(NC3=NC(C)(C)C=C(C)N3)nc2c1	1.4	25.6*	28.9	-28.9	?
COc1ccc(O)c(C(=O)c2cnn(C(=O)c3cccc(S(=O)(=O)N(C)C)c3)c2)c1	3.1	36.7*	-5.2	5.2	1.2
Nc1nonc1-n1nnc(C(=O)N/N=C/c2cccc(Cl)c2)c1-c1ccc2c(c1)OCO2	0.5	72.3*	36.6	-36.6	1.1
N#C/C(=C(/O)CCl)c1nc(-c2ccccc2)cs1	1.7	-11.3	·	·	·
Cc1cccc(C)c1OCC(O)CN1CCC(CN2C(=O)c3cccc4cccc(c34)C2=O)CC1 (stereo not drawn)	-0.7	74.0*	43.0	-43.0	5.8
COc1ccc2cc(C)c3nnc(SCC(=O)Nc4nc(-c5ccccc5)cs4)n3c2c1	-0.8	41.1*	20.3	-20.3	1.8
COc1cc(/C=N/NC(=O)c2ccncc2)ccc1OC(=O)c1ccccc1Cl	0.6	-20.1	52.7	-52.7	·
CCCCNS(=O)(=O)c1ccc(NC(=O)C2c3ccccc3Oc3ccccc32)cc1	0.9	44.0*	-21.4	21.4	-4.4
O=C(COC(=O)c1cccnc1Nc1ccccc1F)NCc1ccc2c(c1)OCO2	1.2	55.2*	17.4	-17.5	3.2
COc1ccc2oc(C(=O)Nc3nc4ccc(S(C)(=O)=O)cc4s3)c(C)c2c1	-0.3	61.0*	26.5	-26.6	6.5
CCOc1cc(/C=N/N=C(/N)c2nonc2N)cc(Br)c1OCc1ccc(Cl)cc1	1.3	34.1*	36.5	-36.5	0.5
